What was measured:
Assay type in all cases: functional, cell-based
[1] = system: MDA-MB-231; assay: Antiproliferative activity against human MDA-MB-231 cells after 72 hrs by WST-8 assay; details: MDA-MB-231, 72 h
How it was run: (§1)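 The procedure follows an earlier report. Human A549 lung adenocarcinoma and HeLa cervix adenocarcinoma lines came from RCB; PANC-1 pancreatic epithelioid carcinoma, PSN-1 pancreatic adenocarcinoma and MDA-MB-231 breast adenocarcinoma came from ATCC. All were maintained in-house and grown in 96-well plates. Cell absorbance was read on a microplate reader and IC50 derived. 5-Fluorouracil served as positive control.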

[2] = system: A549; assay: Antiproliferative activity against human A549 cells after 72 hrs by WST-8 assay; details: A549, 72 h; how it was run: as §1
[3] = Antiproliferative activity against human PANC1 cells after 72 hrs by WST-8 assay; details: PANC-1, 72 h; how it was run: as §1
[4] = system: HeLa; assay: Antiproliferative activity against human HeLa cells after 72 hrs by WST-8 assay; how it was run: as §1
[5] = system: PSN1; assay: Antiproliferative activity against human PSN1 cells after 72 hrs by WST-8 assay; details: PSN1, 72 h; how it was run: as §1

For `COC1=C(C)[C@]2(O)CC(=O)O[C@@H]3C[C@H]4CC[C@H](O)C(=O)[C@]4(C)[C@@H](C1=O)[C@@]32C`, the IC50 [1] was > 10 µM, the IC50 [2] was > 10 µM and the IC50 [3] was > 10 µM. The IC50 [4] was > 10 µM and the IC50 [5] was > 10 µM.

For `COC1=CC[C@@H]2C[C@H]3OC(=O)C[C@H]4C(C=O)=C(OC)C(=O)[C@H]([C@@]2(C)C1=O)[C@@]34C`, the IC50 [1] was > 10 µM, the IC50 [2] was > 10 µM and the IC50 [3] was > 10 µM. The IC50 [4] was > 10 µM and the IC50 [5] was > 10 µM.

In the case of `COC1=CC[C@@H]2C[C@H]3OC(=O)C=C4C(C)=C(OC)C(=O)[C@H]([C@@]2(C)C1=O)[C@]43C`, the IC50 [1] is reported as > 10 µM, the IC50 [2] is reported as > 10 µM and the IC50 [3] is reported as > 10 µM. For the same molecule, the IC50 [4] was > 10 µM and the IC50 [5] was > 10 µM.

With `COC1=C(C)[C@@H]2CC(=O)O[C@@H]3C[C@H]4CC[C@H](O)C(=O)[C@]4(C)[C@@H](C1=O)[C@@]32C` the IC50 [1] was > 10 µM, the IC50 [2] was > 10 µM and the IC50 [3] was > 10 µM. The IC50 [4] was > 10 µM and the IC50 [5] was > 10 µM.

With `COC1=CC[C@@H]2C[C@H]3OC(O)C[C@H]4C(C)=C(OC)C(=O)[C@H]([C@@]2(C)C1=O)[C@@]34C` (stereo not given in full) the IC50 [1] was > 10 µM, the IC50 [2] was > 10 µM and the IC50 [3] was > 10 µM. The IC50 [4] was > 10 µM and the IC50 [5] was > 10 µM.

For `COC1=CC[C@@H]2C[C@H]3OC(=O)C=C4C(CO)=C(OC)C(=O)[C@H]([C@@]2(C)C1=O)[C@]43C`, the IC50 [1] was > 10 µM, the IC50 [2] was > 10 µM and the IC50 [3] was > 10 µM. For the same molecule, the IC50 [4] was > 10 µM and the IC50 [5] was > 10 µM.

In the case of `COC1=C(OC)C(=O)[C@@]2(C)[C@H](C1)C[C@H]1OC(=O)C[C@@]3(O)C(C)=C(OC)C(=O)[C@H]2[C@@]13C`, the IC50 [1] is reported as > 10 µM, the IC50 [2] is reported as > 10 µM and the IC50 [3] is reported as > 10 µM. For the same molecule, the IC50 [4] was > 10 µM and the IC50 [5] was > 10 µM.

For `COC1=CC[C@@H]2C[C@H]3OC(=O)C[C@H]4C(C)=C(OC)C(=O)[C@H]([C@@]2(C)C1=O)[C@@]34C`, the IC50 [1] was > 10 µM, the IC50 [2] was > 10 µM and the IC50 [3] was > 10 µM. For the same molecule, the IC50 [4] was > 10 µM and the IC50 [5] was > 10 µM.

In the case of `COC1=C(OC)C(=O)[C@@]2(C)[C@H](C1)C[C@H]1OC(=O)C[C@H]3C(C)=C(OC)C(=O)[C@H]2[C@@]13C`, the IC50 [1] is reported as > 10 µM, the IC50 [2] is reported as > 10 µM and the IC50 [3] is reported as > 10 µM. For the same molecule, the IC50 [4] was > 10 µM and the IC50 [5] was > 10 µM.

For `COC1=C(C)[C@@H]2CC(=O)O[C@@H]3C[C@H]4CC[C@H](OC)C(=O)[C@]4(C)[C@@H](C1=O)[C@@]32C`, the IC50 [1] was > 10 µM, the IC50 [2] was > 10 µM and the IC50 [3] was > 10 µM. For the same molecule, the IC50 [4] was > 10 µM and the IC50 [5] was > 10 µM.

`O=c1[nH]cc(F)c(=O)[nH]1` [FLUOROURACIL] showed an IC50 [1] of 1.1 µM, an IC50 [2] of 9 µM and an IC50 [3] of 0.4 µM. For the same molecule, the IC50 [4] was 6.4 µM and the IC50 [5] was 8.7 µM.
